Data published in article PMC3517184 (Bioorganic & medicinal chemistry, 2012).

Columns and labels:
[1] = system: LPS-induced NO production in RAW 264.7 macrophage cells; assay: Inhibition of LPS-induced NO production in RAW 264.7 macrophage cells; assay type: cell-based, murine
[2] = system: LPS-induced activation of NF-κB; assay: NF-κB dual luciferase reporter assay in BV-2 microglial cells; assay type: cell-based
How it was run: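 NF-κB dual-luciferase reporter BV-2 microglia are kept in DMEM with 10% FBS, penicillin, streptomycin and puromycin (3 μg/mL). After 24 h seeding, medium is switched to Opti-MEM with 0.5% FBS. Test compound is added, then LPS at 200 ng/mL for 24 h. Dual-Glo luminescence is read, and the firefly/Renilla ratio is taken as NF-κB activity.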

[3] = system: LPS-induced IL-1β production; assay: LPS-induced IL-1β production in RAW 264.7 cells; assay type: cell-based, murine; details: ELISA
How it was run: (§1)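 RAW 264.7 macrophages are grown in RPMI 1640 with 10% FBS, penicillin and streptomycin at 37°C and 5% CO2. Cells are pretreated with or without LPS, then given test compound (10 mM DMSO stock). After 24 h, supernatants are clarified and cells are lysed, with both stored at −80°C. ELISA measures TNF-α in medium and IL-1β in lysate, with IL-1β normalized to total protein.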

[4] = system: LPS-induced TNF-α production; assay: LPS-induced TNF-α production in RAW 264.7 cells; assay type: cell-based, murine; details: ELISA
How it was run: as §1

[5] = system: cell viability; assay: WST-1 cell viability / toxicity assay; assay type: cell-based; details: up to 10.0 μM
How it was run: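 Cells are seeded at 2×10^4 per well and cultured 24 h at 37°C, then moved to serum-free medium with vehicle or test compound at various concentrations for 24 h. Premixed WST-1 reagent is added, and after 30 min at 37°C absorbance is read at 490 nm.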

[6] = biological target: TLR1/TLR2 (Mus musculus, UniProt Q9EPQ1+Q9QUN7); assay: TLR specificity test, NO production induced by Pam3CSK4 in RAW 264.7 cells; assay type: cell-based, murine; details: 0.6 μM
[7] = biological target: T1, TLR3 (Mus musculus, UniProt Q99MB1); assay: TLR specificity test, NO production induced by poly; assay type: cell-based, murine; details: 0.6 μM, RAW 264.7 cells, poly(I:C)
T1 sequence (Q99MB1 26-905): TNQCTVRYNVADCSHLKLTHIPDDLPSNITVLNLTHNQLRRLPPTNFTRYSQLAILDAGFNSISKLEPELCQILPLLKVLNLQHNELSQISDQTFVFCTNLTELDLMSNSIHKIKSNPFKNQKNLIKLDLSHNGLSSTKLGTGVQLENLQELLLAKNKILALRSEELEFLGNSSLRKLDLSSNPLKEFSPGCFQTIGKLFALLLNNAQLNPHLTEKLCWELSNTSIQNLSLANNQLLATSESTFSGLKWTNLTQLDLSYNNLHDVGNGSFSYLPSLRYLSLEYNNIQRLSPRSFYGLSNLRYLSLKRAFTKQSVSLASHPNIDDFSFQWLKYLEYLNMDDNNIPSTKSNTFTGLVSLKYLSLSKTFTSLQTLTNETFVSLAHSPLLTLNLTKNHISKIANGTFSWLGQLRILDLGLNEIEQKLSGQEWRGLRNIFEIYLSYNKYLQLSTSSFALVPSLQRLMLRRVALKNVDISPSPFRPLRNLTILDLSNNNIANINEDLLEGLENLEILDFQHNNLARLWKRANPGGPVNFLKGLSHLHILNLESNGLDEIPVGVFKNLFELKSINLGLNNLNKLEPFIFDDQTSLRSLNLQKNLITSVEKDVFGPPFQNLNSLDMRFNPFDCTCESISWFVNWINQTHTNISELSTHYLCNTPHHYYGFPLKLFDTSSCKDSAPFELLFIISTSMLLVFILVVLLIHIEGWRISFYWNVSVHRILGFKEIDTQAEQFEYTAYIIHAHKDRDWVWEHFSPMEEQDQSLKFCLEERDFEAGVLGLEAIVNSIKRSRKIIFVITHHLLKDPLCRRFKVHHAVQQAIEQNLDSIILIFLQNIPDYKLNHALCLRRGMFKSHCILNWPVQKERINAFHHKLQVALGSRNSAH

[8] = system: TLR7/8; assay: TLR specificity test, NO production induced by R848 in RAW 264.7 cells; assay type: cell-based, murine; details: 0.6 μM
[9] = biological target: TLR2/TLR6 heterodimer (Mus musculus, UniProt Q9EPW9+Q9QUN7); assay: TLR specificity test, NO production induced by FSL-1 in RAW 264.7 cells; assay type: cell-based, murine; details: 0.6 μM
Chain of TLR2/TLR6 heterodimer (Q9QUN7 25-784): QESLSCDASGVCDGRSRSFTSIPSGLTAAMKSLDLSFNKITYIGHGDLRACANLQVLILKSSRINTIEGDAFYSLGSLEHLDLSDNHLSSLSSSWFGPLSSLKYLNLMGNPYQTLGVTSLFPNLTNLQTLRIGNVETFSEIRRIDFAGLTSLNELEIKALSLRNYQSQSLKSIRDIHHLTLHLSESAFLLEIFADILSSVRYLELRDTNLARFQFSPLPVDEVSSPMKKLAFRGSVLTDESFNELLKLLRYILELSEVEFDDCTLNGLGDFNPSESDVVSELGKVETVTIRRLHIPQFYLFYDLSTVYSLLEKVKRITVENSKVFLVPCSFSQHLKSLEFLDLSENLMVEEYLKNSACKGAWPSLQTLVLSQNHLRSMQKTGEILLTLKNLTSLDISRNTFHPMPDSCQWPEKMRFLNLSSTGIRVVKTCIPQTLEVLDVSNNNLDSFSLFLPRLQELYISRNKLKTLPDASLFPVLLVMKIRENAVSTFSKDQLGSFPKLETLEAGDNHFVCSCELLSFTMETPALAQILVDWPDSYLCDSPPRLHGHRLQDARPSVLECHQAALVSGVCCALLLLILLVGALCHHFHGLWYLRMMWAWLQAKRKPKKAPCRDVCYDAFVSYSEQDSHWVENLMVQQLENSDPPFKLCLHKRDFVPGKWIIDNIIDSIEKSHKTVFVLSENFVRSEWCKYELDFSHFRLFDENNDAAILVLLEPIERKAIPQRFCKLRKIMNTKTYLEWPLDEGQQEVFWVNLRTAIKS
Chain of TLR2/TLR6 heterodimer (Q9EPW9 28-795): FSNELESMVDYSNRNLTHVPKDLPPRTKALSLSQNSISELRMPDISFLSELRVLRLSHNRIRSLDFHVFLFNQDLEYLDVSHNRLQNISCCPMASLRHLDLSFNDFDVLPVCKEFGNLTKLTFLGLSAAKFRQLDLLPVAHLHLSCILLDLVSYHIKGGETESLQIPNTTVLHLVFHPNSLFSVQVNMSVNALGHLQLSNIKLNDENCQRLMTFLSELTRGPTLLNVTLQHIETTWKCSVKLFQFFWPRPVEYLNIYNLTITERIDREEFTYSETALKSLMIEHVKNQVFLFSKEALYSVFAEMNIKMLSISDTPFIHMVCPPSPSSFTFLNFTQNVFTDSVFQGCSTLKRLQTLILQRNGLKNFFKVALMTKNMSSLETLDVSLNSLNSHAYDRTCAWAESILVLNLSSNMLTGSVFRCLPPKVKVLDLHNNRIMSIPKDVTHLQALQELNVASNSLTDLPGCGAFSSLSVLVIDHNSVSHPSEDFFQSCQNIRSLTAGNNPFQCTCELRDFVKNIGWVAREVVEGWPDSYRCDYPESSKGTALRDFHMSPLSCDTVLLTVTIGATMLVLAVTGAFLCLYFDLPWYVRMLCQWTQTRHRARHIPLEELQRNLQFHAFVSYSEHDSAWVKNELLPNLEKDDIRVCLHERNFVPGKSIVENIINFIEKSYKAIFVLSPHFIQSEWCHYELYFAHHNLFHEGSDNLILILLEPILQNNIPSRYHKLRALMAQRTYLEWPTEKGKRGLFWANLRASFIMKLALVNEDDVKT

Chain of TLR1/TLR2 (Q9EPQ1 26-795): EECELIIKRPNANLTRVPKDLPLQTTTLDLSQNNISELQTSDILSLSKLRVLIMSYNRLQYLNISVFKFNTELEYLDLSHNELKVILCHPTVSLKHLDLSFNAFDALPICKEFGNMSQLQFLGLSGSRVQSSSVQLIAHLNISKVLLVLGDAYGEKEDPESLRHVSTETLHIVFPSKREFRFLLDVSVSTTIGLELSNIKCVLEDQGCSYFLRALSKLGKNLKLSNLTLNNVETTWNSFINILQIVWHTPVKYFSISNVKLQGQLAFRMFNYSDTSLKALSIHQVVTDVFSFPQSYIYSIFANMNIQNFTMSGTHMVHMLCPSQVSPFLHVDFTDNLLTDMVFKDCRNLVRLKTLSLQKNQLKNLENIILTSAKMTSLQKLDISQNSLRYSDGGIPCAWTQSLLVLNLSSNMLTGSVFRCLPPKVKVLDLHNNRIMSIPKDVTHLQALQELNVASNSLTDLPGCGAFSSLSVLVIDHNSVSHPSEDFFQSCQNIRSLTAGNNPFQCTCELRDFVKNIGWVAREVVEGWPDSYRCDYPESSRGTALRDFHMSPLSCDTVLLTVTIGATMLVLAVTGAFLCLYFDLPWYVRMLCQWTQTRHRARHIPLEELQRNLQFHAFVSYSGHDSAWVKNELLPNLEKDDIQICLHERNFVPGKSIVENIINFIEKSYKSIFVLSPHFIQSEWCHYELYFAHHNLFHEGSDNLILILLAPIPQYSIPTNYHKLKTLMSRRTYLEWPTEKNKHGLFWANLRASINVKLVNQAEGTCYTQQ
Chain of TLR1/TLR2 (Q9QUN7 25-784): as the sequence (Q9QUN7 25-784) above

COC(=O)C(Cc1ccccc1[N+](=O)[O-])C(=O)OC [Compound 22, Dimethyl 2-(2-nitrobenzyl) malonate]
inhibition of LPS-induced NO production ([1]; RAW 264.7 cells, at the tested concentrations (Figure 1A)): negligible inhibition
effect on LPS-induced NF-κB activation ([2]; BV-2 cells, concentrations up to 10 μM): did not alter
effect on IL-1β production [3]: did not affect
effect on TNF-α production [4]: did not affect

COC(=O)C(=Cc1ccccc1)C(=O)OC [Compound 2, Dimethyl 2-benzylidenemalonate]
decrease of activity relative to 1 (NO production) ([1]; absence of any substituent on the benzene ring): greater than 2 fold

COC(=O)C(=Cc1ccccc1[N+](=O)[O-])C(=O)OC [Compound 1, Dimethyl 2-(2-nitrobenzylidene)malonate]
cytotoxicity (WST-1 toxicity assay) [5]: did not show significant toxicity
IC50 ([2]; Mus musculus, BV-2, 24 h, read-out: IC50, inhibition of LPS-induced NF-κB reporter activity): 5.92 ± 0.14 µM
inhibition of TLR1/TLR2 signaling (NO production) [6]: negligible inhibition
inhibition of TLR3 signaling (NO production) [7]: negligible inhibition
inhibition of TLR7/8 signaling (NO production) [8]: negligible inhibition
effect on signal via TLR2/TLR6 heterodimer (NO production) [9]: reduced the signal
